In ChEMBL document CHEMBL1134329, “Dopamine D(3) receptor antagonists. 1. Synthesis and structure-activity relationships of 5,6-dimethoxy-N-alkyl- and N-alkylaryl-substituted 2-aminoindans” (J Med Chem, 2001):

Columns and labels:
[1] = species: Rattus norvegicus; assay: In vitro stability in rat hepatocytes relative to that of PNU-93385.; format: functional; conditions: Hepatocyte
Procedure, shortened: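 Compound incubated alongside reference PNU-93385. Metabolism followed by HPLC with UV detection. Intrinsic clearance is expressed relative to the reference to give relative metabolic stability.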

[2] = target: D(2) dopamine receptor (Rattus norvegicus, UniProt P61169); assay: Affinity at D2 dopamine receptor on CHO cell membranes by [3H]PNU-86170 displacement.
Procedure, shortened: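 Cloned rat D2 receptor stably expressed in CHO cells; membranes from cell pellets disrupted in ice-cold 50 mM Tris/5 mM EDTA/5 mM EGTA pH 7.4 with graded centrifugation. [3H]-PNU-86170 (2 nM) competition, 11 concentrations in duplicate, 20 mM HEPES/10 mM MgSO4 pH 7.4, 1 h room temperature. Haloperidol 3 µM defines nonspecific binding. Filtration or SPA read-out; one-site fit IC50, Ki by Cheng-Prusoff.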

[3] = target: D(3) dopamine receptor (Rattus norvegicus, UniProt P19020); assay: Affinity at rat D3 dopamine receptor on CHO cell membranes by [3H]spiperone displacement.
[4] = target: D(3) dopamine receptor (Rattus norvegicus) (UniProt P19020); assay: Inhibition of [3H]spiperone at D3 dopamine receptors on CHO cell membranes; 1000 nM; format: cell-based
Procedure, shortened: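 Cloned rat D3 receptor in stably transfected CHO cell membranes, filtration assay with [3H]spiperone (0.3 nM). Single concentration of 1000 nM in duplicate, given as mean % inhibition. Buffer 20 mM HEPES, 10 mM MgSO4, 150 mM NaCl, 1 mM EDTA pH 7.4, 1 h at room temperature. 3 µM haloperidol for nonspecific binding.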

[5] = target: D(2) dopamine receptor (Rattus norvegicus) (UniProt P61169); assay: Inhibition of [3H]-PNU-86170 binding at D2 dopamine receptors on CHO cell membranes; 1000 nM; format: cell-based
Procedure, shortened: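 Single-point screen at 1000 nM in duplicate, reported as mean % inhibition. Rat D2 receptor stably expressed in CHO cell membranes, labelled with [3H]-PNU-86170 (2 nM). Buffer 20 mM HEPES/10 mM MgSO4 pH 7.4, 1 h at room temperature. Nonspecific binding defined by 3 µM haloperidol.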

[6] = system: Rattus norvegicus; assay: Inhibition of (+)-MK-801-induced hyperactivity in rats following 30 umol/kg i.p.; format: functional; set-up: scale not given: the % may be the effect or the level left
Procedure, shortened: (§1)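 Rats given (+)-MK-801 0.2 mg/kg sc plus test compound ip, 10-200 µmol/kg, in vehicle of 0.9% NaCl in 0.25% methylcellulose. Locomotor activity expressed as % of vehicle control ±SEM, 8-26 animals per group.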

[7] = system: Rattus norvegicus; assay: Inhibition of (+)-MK-801-induced hyperactivity in rats following 200 umol/kg i.p.; format: functional; set-up: scale not given: the % may be the effect or the level left; procedure, shortened: as §1
[8] = system: Rattus norvegicus; assay: Inhibition of (+)-MK-801-induced hyperactivity in rats following 10 uM/kg i.p.; format: functional; set-up: scale not given: the % may be the effect or the level left; procedure, shortened: as §1
[9] = system: Rattus norvegicus; assay: Inhibition of (+)-MK-801-induced hyperactivity in rats following 100 umol/kg i.p.; format: functional; set-up: scale not given: the % may be the effect or the level left; procedure, shortened: as §1
[10] = target: T1, 5-hydroxytryptamine receptor 1A (Rattus norvegicus, UniProt P19327); assay: Binding affinity towards 5-hydroxytryptamine 1A receptor
T1 sequence (P19327 whole entry): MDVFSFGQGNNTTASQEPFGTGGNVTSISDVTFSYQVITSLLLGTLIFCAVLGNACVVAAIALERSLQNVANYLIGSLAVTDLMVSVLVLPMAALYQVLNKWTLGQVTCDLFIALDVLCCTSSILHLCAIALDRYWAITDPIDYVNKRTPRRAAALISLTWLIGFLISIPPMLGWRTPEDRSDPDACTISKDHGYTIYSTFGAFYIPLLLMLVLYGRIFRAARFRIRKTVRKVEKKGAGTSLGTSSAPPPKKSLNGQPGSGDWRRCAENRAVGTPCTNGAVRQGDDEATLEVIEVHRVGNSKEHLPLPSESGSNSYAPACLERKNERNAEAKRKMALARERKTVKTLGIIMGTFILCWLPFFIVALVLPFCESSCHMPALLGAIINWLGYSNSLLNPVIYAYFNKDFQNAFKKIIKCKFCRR
Procedure, shortened: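 Competition binding with [3H]-8-OH-DPAT at 5-HT1A sites in CHO cells expressing the cloned receptor. Affinity is given as Ki (nM) with SD or 95% CI. Compounds were first screened at 1 µmol/L in a monoaminergic/opioid/adrenergic receptor profile binding assay.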

Sequence of D(3) dopamine receptor (Rattus norvegicus) (P19020 whole entry): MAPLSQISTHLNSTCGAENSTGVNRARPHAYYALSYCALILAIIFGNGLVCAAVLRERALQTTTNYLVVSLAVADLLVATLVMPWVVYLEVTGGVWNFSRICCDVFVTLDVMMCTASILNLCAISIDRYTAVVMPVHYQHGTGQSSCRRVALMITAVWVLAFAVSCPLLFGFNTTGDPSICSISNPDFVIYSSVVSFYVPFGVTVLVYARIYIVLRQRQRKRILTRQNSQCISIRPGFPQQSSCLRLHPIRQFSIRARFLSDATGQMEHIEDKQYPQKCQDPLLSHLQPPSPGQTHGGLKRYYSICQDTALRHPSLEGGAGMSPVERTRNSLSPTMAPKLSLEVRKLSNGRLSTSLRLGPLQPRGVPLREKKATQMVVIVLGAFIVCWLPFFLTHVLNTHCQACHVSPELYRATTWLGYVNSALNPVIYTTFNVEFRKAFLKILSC
Sequence of D(3) dopamine receptor (P19020 whole entry): as above
Sequence of D(2) dopamine receptor (P61169 whole entry): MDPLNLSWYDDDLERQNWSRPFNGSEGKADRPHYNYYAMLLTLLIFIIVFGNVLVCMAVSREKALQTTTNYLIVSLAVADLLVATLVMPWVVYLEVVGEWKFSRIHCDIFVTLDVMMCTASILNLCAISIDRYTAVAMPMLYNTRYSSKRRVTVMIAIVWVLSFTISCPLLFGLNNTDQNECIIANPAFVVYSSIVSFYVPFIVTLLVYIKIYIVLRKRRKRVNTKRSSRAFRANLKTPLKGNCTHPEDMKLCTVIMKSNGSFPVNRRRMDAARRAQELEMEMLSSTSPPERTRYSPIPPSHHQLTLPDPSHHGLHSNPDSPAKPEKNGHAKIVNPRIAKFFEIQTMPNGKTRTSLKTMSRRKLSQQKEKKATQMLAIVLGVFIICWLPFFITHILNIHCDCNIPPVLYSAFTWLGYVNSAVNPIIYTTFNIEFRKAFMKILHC
Sequence of D(2) dopamine receptor (Rattus norvegicus) (P61169 whole entry): as above

Compound	Stability [1]	Ki [2]	Ki [3]	inhibition [4]	inhibition [5]	further results
CCCN(CCCc1ccccc1)C1Cc2cc(OC)c(OC)cc2C1	67%	0.155 µM	0.023 µM			
CCCN(CC)C1Cc2cc(OC)c(OC)cc2C1	42%	0.374 µM	0.065 µM			
CCCN(CCc1ccsc1)C1Cc2cc(OC)c(OC)cc2C1	14%	0.061 µM	0.014 µM			
CCC(C)NC1Cc2cc(OC)c(OC)cc2C1 (configuration not stated)				0%	4%	
CCCN(Cc1ccsc1)C1Cc2cc(OC)c(OC)cc2C1	15%	1.24 µM	0.374 µM			
CCCN(CCCF)C1Cc2cc(OC)c(OC)cc2C1	9%	1.84 µM	0.342 µM			
CCCN(CCc1ccc(OC)c(OC)c1)C1Cc2cc(OC)c(OC)cc2C1		0.066 µM	0.029 µM			
CCCN(CCC)C1Cc2cc(OC)c(OC)cc2C1 [PNU-99194A]	38%	0.992 µM	0.031 µM			Control [6]: 447%; Control [7]: 143%; Control [8]: 583%; Control [9]: 391%
CCCN(C(C)CC)C1Cc2cc(OC)c(OC)cc2C1 (configuration not stated)				16%	2%	
CCCN(CCc1ccccc1)C1Cc2cc(OC)c(OC)cc2C1	12%	0.027 µM	0.032 µM			
CCCN(CCc1cccc(F)c1)C1Cc2cc(OC)c(OC)cc2C1		0.125 µM	0.03 µM			
COc1cc2c(cc1OC)CC(N1CCCCCC1)C2	32%			3%	2%	
COc1cc2c(cc1OC)CC(N)C2				0%	2%	
COc1cc2c(cc1OC)CC(N1CCCC1)C2				4%	13%	
CCC(CC)NC1Cc2cc(OC)c(OC)cc2C1				0%	0%	
CCCN(CCc1csc(N)n1)C1Cc2cc(OC)c(OC)cc2C1		0.265 µM	0.136 µM			
CCCN(CC1CC1)C1Cc2cc(OC)c(OC)cc2C1	23%					
CCCN1CC[C@H]2c3c(cccc3C(N)=O)CC[C@H]21	100%					
CCCN(CCC)C1Cc2ccc(O)cc2C1 (configuration not stated)		0.053 µM	0.014 µM			Ki [10]: > 3 µM

Compound	Stability [1]	Ki [2]	Ki [3]	inhibition [4]	inhibition [5]	further results
CCCN(CCc1ccc(Br)cc1)C1Cc2cc(OC)c(OC)cc2C1		0.097 µM	0.022 µM			
CCCN(CCC)C1Cc2cccc(OC)c2C1 (configuration not stated)		0.0042 µM	0.045 µM			Ki [10]: 0.0051 µM
CCCN(CCC)C1Cc2cccc(O)c2C1 (configuration not stated)		0.0052 µM	0.042 µM			Ki [10]: 0.0195 µM
CCCN(CCc1cccs1)C1Cc2cc(OC)c(OC)cc2C1	26%		0.078 µM		86%	
CCCN(Cc1cccs1)C1Cc2cc(OC)c(OC)cc2C1	35%			35%	20%	
COc1cc2c(cc1OC)CC(N(CCCF)CCCF)C2	8%			3%		
CCCNC1Cc2cc(OC)c(OC)cc2C1				17%	19%	
CCCN(CCc1ccc(C(F)(F)F)cc1)C1Cc2cc(OC)c(OC)cc2C1		0.31 µM	0.034 µM			
CCCN(CCc1cccnc1)C1Cc2cc(OC)c(OC)cc2C1		0.286 µM	0.134 µM			
CCCN(CCc1ccc(OC)cc1)C1Cc2cc(OC)c(OC)cc2C1	53%	0.163 µM	0.039 µM			
C=CCN(CC=C)C1Cc2cc(OC)c(OC)cc2C1	13%			12%	19%	
CCCN(CCc1ccc(C(N)=O)cc1)C1Cc2cc(OC)c(OC)cc2C1		0.123 µM	0.042 µM			
COc1cc2c(cc1OC)CC(N(CC1CC1)CC1CC1)C2	22%			0%	15%	
COc1cc2c(cc1OC)CC(N(C)C)C2	59%			26%	19%	
CCN(CC)C1Cc2cc(OC)c(OC)cc2C1				20%	9%	
CCCCN(CCCC)C1Cc2cc(OC)c(OC)cc2C1	13%		0.18 µM		22%	
COc1cc2c(cc1OC)CC(N1CCOCC1)C2	41%			-2%	10%	
CCCN(CCC)C1Cc2ccc(OC)cc2C1 (configuration not stated)		0.263 µM	0.084 µM			
CCCN(CCc1cccc(N)c1)C1Cc2cc(OC)c(OC)cc2C1		0.162 µM	0.045 µM			
